Measured values from ChEMBL document CHEMBL3588851, “Antiviral Matrine-Type Alkaloids from the Rhizomes of Sophora tonkinensis” (J Nat Prod, 2015).
Activity calls are given as the source filed them. The calls are words filed in the database; no cut-off is given here.

Columns and labels:
[1] = tested on: Coxsackievirus B3; test: Antiviral activity against coxsackievirus B3 infected in African green monkey Vero cells assessed as inhibition of virus-induced cytopathogenic effect dosed 1 hr after viral adsorption; type: functional, organism-based; conditions: Enterovirus B
How it was run: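 Confluent Vero monolayers were infected with 100 TCID50 CVB3 and adsorbed for 1 h at 37 °C. They were then washed with PBS and kept at 37 °C in MEM plus 2% FBS, with or without a range of compound concentrations. Ribavirin served as positive control.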

[2] = tested on: Influenza A virus; test: Antiviral activity against influenza A virus (A/Hanfang/359/95(H3N2)) infected in MDCK cells assessed as inhibition of virus-induced cytopathogenic effect at maximal nontoxic concentration dosed 1 hr after viral adsorption; type: functional, organism-based
[3] = Cytotoxic activity against African green monkey Vero cells assessed as cytopathogenic effect incubated for 48 hrs; type: cell-based; conditions: chlorocebus sabaeus, read-out: TC50
How it was run: (§1)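 Cells plated in 96-well plates; after 24 h, monolayers exposed to various concentrations of compound for 48 h at 37 °C, 5% CO2. Toxicity monitored by cytopathogenic effect (CPE). Median toxic concentration (TC50) calculated by the Reed and Muench method.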

[4] = Selectivity index, ratio of TC50 for African green monkey Vero cells to IC50 for coxsackievirus B3 infected in African green monkey Vero cells; type: toxicity, cell-based; conditions: read-out: Selectivity Index
How it was run: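 SI = TC50/IC50. TC50 from 48 h CPE-monitored Vero toxicity, calculated by Reed and Muench. IC50 from Vero monolayers infected with 100 TCID50 CVB3, adsorbed 1 h at 37 °C, PBS-washed, then maintained in MEM + 2% FBS with compound at 37 °C.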

[5] = tested on: Coxsackievirus B3; test: Antiviral activity against coxsackievirus B3 infected in African green monkey Vero cells assessed as inhibition of virus-induced cytopathogenic effect at maximal nontoxic concentration dosed 1 hr after viral adsorption; type: functional, organism-based
How it was run: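 Confluent Vero monolayers in 96-well plates infected with 100 TCID50 CVB3. After 1 h adsorption at 37 °C, cells washed with PBS. Then incubated at 37 °C in maintenance medium (MEM + 2% FBS) with or without compound, tested at its maximal nontoxic concentration.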

[6] = tested on: Influenza A virus; test: Antiviral activity against influenza A virus (A/Hanfang/359/95(H3N2)) infected in MDCK cells assessed as inhibition of virus-induced cytopathogenic effect dosed 1 hr after viral adsorption; type: functional, organism-based
[7] = Cytotoxic activity against MDCK cells assessed as cytopathogenic effect incubated for 48 hrs; type: cell-based, Canis lupus familiaris; conditions: dog, read-out: TC50; how it was run: as §1
[8] = Selectivity index, ratio of TC50 for […] MDCK cells to IC50 for influenza A virus (A/Hanfang/359/95(H3N2)); type: toxicity, cell-based; conditions: read-out: Selectivity Index
How it was run: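 SI is TC50/IC50. TC50: MDCK cells were plated for 24 h, then exposed to graded compound concentrations for 48 h at 37 °C in 5% CO2, scored by CPE, and calculated by Reed–Muench. IC50 came from the H3N2-infected MDCK assay, with 1 h adsorption and then compound in MEM plus 2% FBS.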

[9] = tested on: Coxsackievirus B3; test: Antiviral activity against coxsackievirus B3 infected in African green monkey Vero cells assessed as inhibition of virus-induced cytopathogenic effect dosed 1 hr after viral adsorption relative to ribavirin; type: functional

| Compound | inhibition [2] | inhibition [5] | IC50 [6] | selectivity ratio [8] | other results |
| --- | --- | --- | --- | --- | --- |
| O=C1C=CC[C@@H]2[C@H]3C[C@H](O)CN4CCC[C@@H](CN12)[C@@H]34 | inactive | – | – | – | IC50 [1]: 197 µM; CC50 at 48 h [3]: > 762 µM; selectivity ratio [4]: > 3.9 |
| O=C1CCC[C@@H]2[C@H]3CCC[N+]4([O-])CCC[C@@](O)(CN12)[C@@H]34 (some centres not stated) | inactive | inactive | – | – | – |
| O=C1C=C[C@H](O)[C@@H]2[C@H]3CCCN4CCC[C@@H](CN12)[C@@H]34 | – | inactive | 84.7 µM | 5.7 | CC50 at 48 h [7]: 479 µM |
| O=C1C=CC[C@@H]2[C@H]3CCC[N+]4([O-])CCC[C@@H](CN12)[C@@H]34 (some centres not stated) [OXYSOPHOCARPINE] | – | inactive | 403 µM | > 1.9 | CC50 at 48 h [7]: > 762 µM |
| O=C1C=CC[C@@H]2[C@H]3CCC[N+]4([O-])CCC[C@@](O)(CN12)[C@@H]34 (some centres not stated) | – | inactive | – | – | – |
| CCOC(=O)C1=C[C@@H](OC(CC)CC)[C@H](NC(C)=O)[C@@H](N)C1 [OSELTAMIVIR] | – | – | 1.07 µM | 2870 | – |
| O=C1CCC[C@@H]2[C@H]3C[C@H](O)CN4CCC[C@@H](CN12)[C@@H]34 | inactive | inactive | – | – | – |
| O=C1CCC[C@@H]2[C@H]3CCC[N+]4([O-])CCC[C@@H](CN12)[C@@H]34 (some centres not stated) | inactive | inactive | – | – | – |
| O=C1CCC[C@@H]2[C@H]3CCCN4CCC[C@@](O)(CN12)[C@@H]34 | inactive | – | – | – | IC50 [1]: 252 µM; CC50 at 48 h [3]: > 757 µM; selectivity ratio [4]: > 3 |
| NC(=O)c1ncn([C@@H]2O[C@H](CO)[C@@H](O)[C@H]2O)n1 [RIBAVIRIN] | – | – | – | 813 | IC50 [1]: 1200 µM; selectivity ratio [4]: 6.8 |
| O=C1C=CC[C@@H]2[C@H]3CCCN4CCC[C@@](O)(CN12)[C@@H]34 | – | inactive | 440 µM | > 1.7 | CC50 at 48 h [7]: > 762 µM |
| O=C1[C@@H](O)CC[C@@H]2[C@H]3CCCN4CCC[C@@H](CN12)[C@@H]34 | inactive | – | – | – | IC50 [1]: 184 µM; CC50 at 48 h [3]: 757 µM; selectivity ratio [4]: 4.1 |
| O=C1C=CC[C@@H]2[C@H]3CCCN4CCC[C@@H](CN12)[C@@H]34 | inactive | inactive | – | – | – |
| O=c1cccc2n1C[C@@H]1CCCN3CCC[C@H]2[C@H]13 | – | inactive | 63.1 µM | 4.3 | CC50 at 48 h [7]: 273 µM |
| O=C1C=C[C@@H](O)[C@@H]2[C@H]3CCC[N+]4([O-])CCC[C@@H](CN12)[C@@H]34 (some centres not stated) | inactive | – | – | – | IC50 [1]: 26.6 µM; CC50 at 48 h [3]: 115 µM; selectivity ratio [4]: 4.3; Ratio IC50 [9]: 45 |
| O=C1C=C[C@@H](O)[C@@H]2[C@H]3CCCN4CCC[C@@H](CN12)[C@@H]34 | – | inactive | 242 µM | > 3.1 | CC50 at 48 h [7]: > 762 µM |
| O=C1[C@@H](O)CC[C@@H]2[C@H]3CCC[N+]4([O-])CCC[C@@H](CN12)[C@@H]34 (some centres not stated) | inactive | inactive | – | – | – |
| O=C1CC=C[C@@H]2[C@H]3CCCN4CCC[C@@](O)(CN12)[C@@H]34 | inactive | inactive | – | – | – |
| O=C1CCC[C@@H]2[C@H]3CCCN4CCC[C@@H](CN12)[C@@H]34 | inactive | inactive | – | – | – |
